Assay results: publication PMC8085964 (Pharmacology Research & Perspectives, 2021)
“Also recorded” adds a separate entry of the source. Blank lines part the entries; values can stand above or below the molecule they belong to.

Legend:
[1] = Clinical safety assessments; assay type: in vivo, healthy male participants (human); conditions: for tolerability: healthy participants, result in words
Procedure, shortened: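 Healthy young males (18–40 y, BMI 18–35) got a single oral test compound dose of 40 mg/kg by weight, then a 400 mg/day antiretroviral for 13 days under daily directly observed treatment. They stayed inpatient ≥24 h before and after dosing (days 1–3, 15–17). Vital signs were checked and adverse events or symptoms monitored. Examination, biochemistry, haematology, urinalysis and ECG were done at screening.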

[2] = Effect of efavirenz on R‐ and S‐PZQ pharmacokinetics; assay type: in vivo, healthy male participants (human); conditions: for AUCinf, Geo Mean / AUCt0‐tlast, Geo Mean / C max, Geo Mean / Clearance/F, Geo Mean / Elimination rate constant, Geo Mean / Half‐Life, Geo Mean / T max, Geo Mean / V d/F, Geo Mean: plasma
[3] = should be maintained for at least 4 h for efficacy; cited from earlier work
[4] = patients pre‐exposed to rifampicin; cited from earlier work
[5] = Effect of ritonavir on R‐ and S‐PZQ pharmacokinetics; assay type: in vivo, healthy male participants (human); conditions: for AUCinf, Geo Mean / AUCt0‐tlast, Geo Mean / Clearance/F, Geo Mean / Elimination rate constant, Geo Mean / Half‐Life, Geo Mean / T max, Geo Mean / V d/F, Geo Mean / C max, Geo Mean: plasma; for effect of ritonavir on pharmacokinetics: result in words
[6] = PZQ + Efavirenz (treatment): 40 mg/kg racemic PZQ after 400 mg efavirenz/day
[7] = PZQ alone (reference), single oral 40 mg/kg racemic PZQ, efavirenz arm
[8] = PZQ + Ritonavir (treatment): 40 mg/kg racemic PZQ after 100 mg ritonavir/day for 14 days
[9] = PZQ + Ritonavir (treatment): 40 mg/kg racemic PZQ after 100 mg ritonavir/day for 14 days, 40 mg/kg
[10] = PZQ alone (reference), single oral 40 mg/kg racemic PZQ, ritonavir arm
[11] = PZQ alone (reference), single oral 40 mg/kg racemic PZQ, ritonavir arm, 40 mg/kg

SMILES: O=C(C1CCCCC1)N1CC(=O)N2CCc3ccccc3C2C1 (stereo not shown) [PZQ, praziquantel]
tolerability [1]: generally well tolerated
attainment of the MEC (1 µg/mL for at least 4 h) ([2]; PZQ with efavirenz, result in words): all participants failed to attain the MEC for more than the minimum 4 h
minimum effective concentration (MEC) [3]: 1 µg/mL
participants without detectable levels [4]: 7 out of 10

SMILES: CC(C)c1nc(CN(C)C(=O)N[C@H](C(=O)N[C@@H](Cc2ccccc2)C[C@H](O)[C@H](Cc2ccccc2)NC(=O)OCc2cncs2)C(C)C)cs1 [ritonavir]
tolerability [1]: generally well tolerated

AUCinf, Geo Mean [2, 6]: 871.84 ng·h/mL
AUCt0‐tlast, Geo Mean [2, 6]: 826.17 ng·h/mL
C max, Geo Mean [2, 6]: 329.98 ng/mL
Clearance/F, Geo Mean [2, 6]: 2727.44 L/h
Elimination rate constant, Geo Mean [2, 6]: 0.35 h⁻¹
Half‐Life, Geo Mean [2, 6]: 2.00 h
T max, Geo Mean [2, 6]: 1.81 h
V d/F, Geo Mean [2, 6]: 7887.36 L
AUCinf, Difference observed ([2]; PZQ + efavirenz vs PZQ alone): −75.26%
AUCt0‐tlast, Difference observed ([2]; PZQ + efavirenz vs PZQ alone): −75.16%
AUCt0‐tlast, Treatment/reference GMR ([2]; PZQ + efavirenz vs PZQ alone): 15.26%
C max, Difference observed ([2]; PZQ + efavirenz vs PZQ alone): −76.85%
Clearance/F, Difference observed ([2]; PZQ + efavirenz vs PZQ alone): 950.27%
Elimination rate constant, Difference observed ([2]; PZQ + efavirenz vs PZQ alone): 11.76%
Half‐Life, Difference observed ([2]; PZQ + efavirenz vs PZQ alone): −15.83%
T max, Difference observed ([2]; PZQ + efavirenz vs PZQ alone): −25.48%
V d/F, Difference observed ([2]; PZQ + efavirenz vs PZQ alone): 757.72%
AUCt0‐tlast, Geo Mean [2, 7]: 5413.80 ng·h/mL
C max, Geo Mean [2, 7]: 1991.32 ng/mL
Clearance/F, Geo Mean [2, 7]: 419.40 L/h
Elimination rate constant, Geo Mean [2, 7]: 0.31 h⁻¹
Half‐Life, Geo Mean [2, 7]: 2.27 h
T max, Geo Mean [2, 7]: 2.42 h
V d/F, Geo Mean [2, 7]: 1373.82 L
AUCinf, Geo Mean ([2]; PZQ alone (reference), single oral 40 mg/kg racemic PZQ, efavirenz arm, 40 mg/kg): 5669.77 ng·h/mL
AUCinf, Geo Mean [5, 8]: 7291.05 ng·h/mL
AUCt0‐tlast, Geo Mean [5, 8]: 7083.71 ng·h/mL
Clearance/F, Geo Mean [5, 8]: 325.12 L/h
Elimination rate constant, Geo Mean [5, 8]: 0.38 h⁻¹
Half‐Life, Geo Mean [5, 8]: 1.81 h
T max, Geo Mean [5, 8]: 1.60 h
V d/F, Geo Mean [5, 8]: 847.06 L
C max, Geo Mean [5, 9]: 2336.96 ng/mL
AUCinf, Difference observed ([5]; PZQ + ritonavir vs PZQ alone): 69.84%
AUCinf, Treatment/reference GMR ([5]; PZQ + ritonavir vs PZQ alone): 175.49%
AUCt0‐tlast, Difference observed ([5]; PZQ + ritonavir vs PZQ alone): 71.88%
AUCt0‐tlast, Treatment/reference GMR ([5]; PZQ + ritonavir vs PZQ alone): 178.30%
C max, Difference observed ([5]; PZQ + ritonavir vs PZQ alone): 88.41%
Clearance/F, Difference observed ([5]; PZQ + ritonavir vs PZQ alone): −44.37%
Elimination rate constant, Difference observed ([5]; PZQ + ritonavir vs PZQ alone): 34.38%
Half‐Life, Difference observed ([5]; PZQ + ritonavir vs PZQ alone): −19.25%
T max, Difference observed ([5]; PZQ + ritonavir vs PZQ alone): −24.58%
V d/F, Difference observed ([5]; PZQ + ritonavir vs PZQ alone): −55.79%
effect of ritonavir on pharmacokinetics ([5]; PZQ + ritonavir vs PZQ alone): significant effect
AUCinf, Geo Mean [5, 10]: 4154.79 ng·h/mL
AUCt0‐tlast, Geo Mean [5, 10]: 3972.89 ng·h/mL
Clearance/F, Geo Mean [5, 10]: 570.54 L/h
Elimination rate constant, Geo Mean [5, 10]: 0.31 h⁻¹
Half‐Life, Geo Mean [5, 10]: 2.25 h
T max, Geo Mean [5, 10]: 2.20 h
V d/F, Geo Mean [5, 10]: 1847.59 L
C max, Geo Mean [5, 11]: 1174.93 ng/mL
SMILES: O=C(C1CCCCC1)N1CC(=O)N2CCc3ccccc3[C@H]2C1 [S‐Praziquantel]

AUCt0‐tlast, Geo Mean [2, 6]: 248.02 ng·h/mL
C max, Geo Mean [2, 6]: 104.32 ng/mL
Clearance/F, Geo Mean [2, 6]: 8449.32 L/h
Elimination rate constant, Geo Mean [2, 6]: 0.25 h⁻¹
Half‐Life, Geo Mean [2, 6]: 2.76 h
T max, Geo Mean [2, 6]: 1.64 h
V d/F, Geo Mean [2, 6]: 33637.78 L
AUCinf, Geo Mean ([2]; PZQ + Efavirenz (treatment): 40 mg/kg racemic PZQ after 400 mg efavirenz/day, 40 mg/kg): 281.43 ng·h/mL
AUCinf, Difference observed ([2]; PZQ + efavirenz vs PZQ alone): −74.36%
AUCinf, Treatment/reference GMR ([2]; PZQ + efavirenz vs PZQ alone): 23.20%
AUCt0‐tlast, Difference observed ([2]; PZQ + efavirenz vs PZQ alone): −76.90%
AUCt0‐tlast, Treatment/reference GMR ([2]; PZQ + efavirenz vs PZQ alone): 21.75%
C max, Difference observed ([2]; PZQ + efavirenz vs PZQ alone): −82.52%
C max, Treatment/reference GMR ([2]; PZQ + efavirenz vs PZQ alone): 21.21%
Clearance/F, Difference observed ([2]; PZQ + efavirenz vs PZQ alone): 546.74%
Elimination rate constant, Difference observed ([2]; PZQ + efavirenz vs PZQ alone): 3.45%
Half‐Life, Difference observed ([2]; PZQ + efavirenz vs PZQ alone): 17.63%
T max, Difference observed ([2]; PZQ + efavirenz vs PZQ alone): −18.22%
V d/F, Difference observed ([2]; PZQ + efavirenz vs PZQ alone): 280.92%
reduction in AUCinf (exposure) by efavirenz ([2]; PZQ + efavirenz vs PZQ alone): 4 fold
AUCinf, Geo Mean [2, 7]: 1213.15 ng·h/mL
AUCt0‐tlast, Geo Mean [2, 7]: 1140.41 ng·h/mL
C max, Geo Mean [2, 7]: 491.78 ng/mL
Clearance/F, Geo Mean [2, 7]: 1960.10 L/h
Elimination rate constant, Geo Mean [2, 7]: 0.26 h⁻¹
Half‐Life, Geo Mean [2, 7]: 2.66 h
T max, Geo Mean [2, 7]: 1.88 h
V d/F, Geo Mean [2, 7]: 7507.98 L
change in the T max when co‐administered with efavirenz ([2]; result in words): no change
AUCt0‐tlast, Geo Mean [5, 8]: 950.73 ng·h/mL
C max, Geo Mean [5, 8]: 354.34 ng/mL
Elimination rate constant, Geo Mean [5, 8]: 0.26 h⁻¹
Half‐Life, Geo Mean [5, 8]: 2.71 h
T max, Geo Mean [5, 8]: 1.53 h
V d/F, Geo Mean [5, 8]: 8772.21 L
AUCinf, Geo Mean [5, 9]: 1057.66 ng·h/mL
Clearance/F, Geo Mean [5, 9]: 2241.23 L/h
AUCinf, Difference observed ([5]; PZQ + ritonavir vs PZQ alone): 17.62%
AUCinf, Treatment/reference GMR ([5]; PZQ + ritonavir vs PZQ alone): 104.41%
AUCt0‐tlast, Difference observed ([5]; PZQ + ritonavir vs PZQ alone): 22.8%
AUCt0‐tlast, Treatment/reference GMR ([5]; PZQ + ritonavir vs PZQ alone): 107.06%
C max, Difference observed ([5]; PZQ + ritonavir vs PZQ alone): 13.70%
C max, Treatment/reference GMR ([5]; PZQ + ritonavir vs PZQ alone): 114.88%
Clearance/F, Difference observed ([5]; PZQ + ritonavir vs PZQ alone): 4.36%
Elimination rate constant, Difference observed ([5]; PZQ + ritonavir vs PZQ alone): 26.08%
Half‐Life, Difference observed ([5]; PZQ + ritonavir vs PZQ alone): −28.64%
T max, Difference observed ([5]; PZQ + ritonavir vs PZQ alone): −15.46%
V d/F, Difference observed ([5]; PZQ + ritonavir vs PZQ alone): −15.74%
AUCt0‐tlast, Geo Mean [5, 10]: 888.02 ng·h/mL
C max, Geo Mean [5, 10]: 308.44 ng/mL
Elimination rate constant, Geo Mean [5, 10]: 0.19 h⁻¹
Half‐Life, Geo Mean [5, 10]: 3.57 h
T max, Geo Mean [5, 10]: 1.69 h
V d/F, Geo Mean [5, 10]: 12034.61 L
AUCinf, Geo Mean [5, 11]: 1012.96 ng·h/mL
Clearance/F, Geo Mean [5, 11]: 2340.12 L/h
SMILES: O=C(C1CCCCC1)N1CC(=O)N2CCc3ccccc3[C@@H]2C1 [R‐Praziquantel]
effect of ritonavir on pharmacokinetics ([5]; PZQ + ritonavir vs PZQ alone, listed as R‐PZQ): no significant effect; also recorded: did not have a significant inhibitory effect

SMILES: O=C1Nc2ccc(Cl)cc2[C@@](C#CC2CC2)(C(F)(F)F)O1 [efavirenz]
participants with mild dizziness ([1]; efavirenz group, symptoms disappearing by day 5): 33%
